Data published in article PMC3960997 (Biochimica et biophysica acta, 2013).

Columns and labels:
full length TDP-43 [1] = target: T1, full length TDP-43 (Homo sapiens, UniProt Q13148); test: Inhibition of bt-TG12 binding to full length TDP-43
Outline: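 In the same Tris pH 7.0 buffer, GST-tagged full-length TDP-43 (1.6 nM) was preincubated 15-30 min at RT with test-compound dilutions. 1.0 nM biotinylated TG12 was then added for 2 hr at RT. Streptavidin Tb donor and anti-GST d2 acceptor (2.6 μg/mL) were added for 1 hr, then time-resolved fluorescence 665/620 ratio. IC50 from three-parameter dose-response fit; geometric means of four determinations.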

full length TDP-43 [2] = target: T1, full length TDP-43; test: Mode of inhibition of UBQLN2 binding to full length TDP-43
Outline: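 Saturation series: GST-tagged full-length TDP-43 (100 ng/mL, 1.6 nM) with HIS-UBQLN2 (1.0–60 nM), plus oligonucleotide (0–1 μM) or test compound (0–32 μM), 2 hr at RT. Anti-GST/anti-HIS HTRF antibodies were added for 1 hr; nonspecific binding taken without TDP-43. Global nonlinear fits to mixed versus noncompetitive inhibition models compared by F-test; Ki from global model. Duplicates, repeated at least three times.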

[3] = target: T2, C-terminal TDP-43 (261-414 aa) (Homo sapiens, UniProt Q13148); test: Mode of inhibition of UBQLN2 binding to C-terminal TDP-43
Outline: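 GST-tagged C-terminal TDP-43 (261-414 aa, 4.6 nM) was incubated 2 hr at RT with a HIS-UBQLN2 concentration series, with no test compound or 1, 3.2, 10 or 32 μM. Anti-GST/anti-HIS HTRF antibodies were added for 1 hr, then TR-FRET ratio; nonspecific binding measured without TDP-43. Saturation isotherms globally fitted to a competitive inhibition model. Duplicates, repeated at least three times.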

full length TDP-43 [4] = target: T1, full length TDP-43; test: Inhibition of UBQLN2 binding to full length TDP-43
Outline: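 Test-compound dilutions were preincubated 15-30 min at room temperature with GST-tagged full-length TDP-43 (100 ng/mL, 1.6 nM) in 20 mM Tris pH 7.0, 2 mM MgCl₂, 0.05% CHAPS, 1% glycerol. HIS-UBQLN2 (100 ng/mL, 1.4 nM) was added for 2 hr at RT. Anti-GST Tb donor plus anti-HIS d2 acceptor were added for 1 hr. Read-out was TR-FRET 665/620 nm ratio (ex 330 nm). IC50 from three-parameter fit; geometric mean of four determinations.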

[5] = target: T2, C-terminal TDP-43 (261-414 aa); test: UBQLN2 saturation binding to C-terminal TDP-43; details: read-out: KD for UBQLN2 binding to C-terminal TDP-43, C-terminal TDP-43 (261-414 aa) 4.6 nM, n=4
full length TDP-43 [6] = target: T1, full length TDP-43; test: Mode of inhibition of bt-TG12 binding to full length TDP-43; details: F-test comparison of global fits with the mixed inhibition model
Outline: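 Biotinylated TG12 (3–1300 pM) was incubated 2 hr at RT with GST-tagged full-length TDP-43 (1.6 nM), without or with HIS-UBQLN2 (1.0, 3.2, 10, 32 nM). Streptavidin Tb donor and anti-GST d2 acceptor (2.6 μg/mL) were added for 1 hr; nonspecific binding measured without TDP-43. Global nonlinear fits to mixed versus noncompetitive inhibition models compared by F-test. Duplicates, repeated at least three times.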

[7] = target: T3, N-terminal TDP-43 (1-260 aa) (Homo sapiens, UniProt Q13148); test: Inhibition of bt-TG12 binding to N-terminal TDP-43; details: 1.0 nM bt-TG12, N-terminal TDP-43 2.2 nM, n=3
T3 sequence (Q13148 1-260): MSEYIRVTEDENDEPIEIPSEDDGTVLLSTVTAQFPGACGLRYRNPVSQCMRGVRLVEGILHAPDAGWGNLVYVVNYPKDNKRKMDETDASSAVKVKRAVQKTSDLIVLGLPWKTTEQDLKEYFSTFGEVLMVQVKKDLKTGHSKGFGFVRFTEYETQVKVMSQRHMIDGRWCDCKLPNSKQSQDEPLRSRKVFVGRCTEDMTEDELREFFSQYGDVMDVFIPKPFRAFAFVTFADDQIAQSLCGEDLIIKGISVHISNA
Outline: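 GST-tagged N-terminal TDP-43 (1-260 aa; 100 ng/mL, 2.2 nM) was incubated 2 hr at RT with 1.0 nM biotinylated TG12 and either unlabeled oligonucleotide (1 pM–1 μM) or HIS-UBQLN2 (0.3 pM–0.3 μM). Streptavidin Tb donor plus anti-GST d2 acceptor (2.6 μg/mL) were added for 1 hr. Normalized to % bound (0% = 1.0 μM unlabeled TG12); IC50 from three-parameter fit. Duplicates, experiment repeated three times.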

[8] = target: T3, N-terminal TDP-43 (1-260 aa); test: UBQLN2 saturation binding to N-terminal TDP-43; details: N-terminal TDP-43 (1-260 aa) 2.2 nM, data not shown
[9] = target: N-terminal 6XHIS tagged full length UBQLN2 (human, UniProt Q9UHD9 1-624); test: AlphaScreen or HTRF
Sequence of N-terminal 6XHIS tagged full length UBQLN2 (Q9UHD9 whole entry): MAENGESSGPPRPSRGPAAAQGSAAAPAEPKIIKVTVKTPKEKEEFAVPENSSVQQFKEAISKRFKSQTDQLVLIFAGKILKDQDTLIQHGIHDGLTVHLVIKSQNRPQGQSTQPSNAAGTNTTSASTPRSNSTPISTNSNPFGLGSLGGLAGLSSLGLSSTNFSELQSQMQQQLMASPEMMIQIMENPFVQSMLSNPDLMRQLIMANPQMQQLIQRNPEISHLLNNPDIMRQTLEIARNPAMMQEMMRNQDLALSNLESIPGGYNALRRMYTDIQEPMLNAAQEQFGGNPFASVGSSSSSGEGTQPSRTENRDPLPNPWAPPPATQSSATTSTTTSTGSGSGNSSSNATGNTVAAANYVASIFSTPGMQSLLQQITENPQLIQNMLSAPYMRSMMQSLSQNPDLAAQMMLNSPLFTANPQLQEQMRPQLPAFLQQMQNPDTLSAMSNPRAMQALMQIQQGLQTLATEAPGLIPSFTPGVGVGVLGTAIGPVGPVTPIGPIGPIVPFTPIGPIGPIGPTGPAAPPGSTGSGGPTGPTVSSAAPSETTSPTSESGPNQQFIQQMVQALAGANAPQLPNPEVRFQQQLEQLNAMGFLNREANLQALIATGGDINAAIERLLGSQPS

T1 sequence (Q13148 whole entry): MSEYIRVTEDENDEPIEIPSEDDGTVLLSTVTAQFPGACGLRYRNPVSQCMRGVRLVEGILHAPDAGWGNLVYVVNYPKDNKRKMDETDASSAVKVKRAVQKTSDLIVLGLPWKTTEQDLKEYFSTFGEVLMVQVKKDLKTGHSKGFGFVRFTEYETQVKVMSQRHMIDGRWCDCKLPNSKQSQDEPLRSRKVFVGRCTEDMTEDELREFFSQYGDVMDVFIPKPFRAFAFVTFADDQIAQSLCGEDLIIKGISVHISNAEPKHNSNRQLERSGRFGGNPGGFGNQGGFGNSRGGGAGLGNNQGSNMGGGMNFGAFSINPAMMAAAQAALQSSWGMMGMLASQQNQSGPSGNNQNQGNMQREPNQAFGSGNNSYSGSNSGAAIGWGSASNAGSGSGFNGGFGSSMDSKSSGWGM

Molecule: 5′-CTGCTTTTTGCCTGTACTGGGTCTCTGTGGTT-3′ (DNA CTGCTTTTTGCCTGTACTGGGTCTCTGTGGTT; chemistry not given here) [TAR32, reference compound]
- Fold IC50 relative to TG12 for inhibition of nucleic acid binding (full length TDP-43 [1]; bt-TG12 binding to full length TDP-43): ~ 10 fold
- IC50 (full length TDP-43 [1]; read-out: IC50 (95% CI) inhibition of bt-TG12 binding to full length TDP-43, 1.0 nM bt-TG12, TDP-43 1.6 nM, geometric mean of four determinations (Section 2.4)): 16 nM

Molecule: COc1ccc(-c2cc(NCCCN(C)C)c3ccccc3n2)cc1 [AAQ1, (3-{[2-(4-methoxyphenyl)quinolin-4-yl]amino}propyl)dimethylamine]
- Ki (full length TDP-43 [2]): 3400 nM
- Mode of inhibition of UBQLN2 binding to full length TDP-43 (full length TDP-43 [2]; F-test comparison of global fits with the mixed inhibition model): competitive
- IC50 (full length TDP-43 [1]): 1000 nM
- Ki [3]: 4200 nM
- Mode of inhibition of UBQLN2 binding to C-terminal TDP-43 ([3]; C-terminal TDP-43 (261-414 aa)): competitive
- IC50 (full length TDP-43 [4]): 5500 nM
- Fold less potent for inhibition of UBQLN2 binding compared to inhibition of nucleic acid binding to TDP-43 (full length TDP-43 [4]; full length TDP-43): 5 fold

Molecule: CN(C)CCN(C)c1cc(-c2ccccc2)nc2ccccc12 [AAQ2, N-[2-(dimethylamino)ethyl]-N-methyl-2-phenylquinolin-4-amine]
- IC50 (full length TDP-43 [1]): > 100 nM
- IC50 inhibition of bt-TG12 binding to TDP-43 (full length TDP-43 [1]; 1.0 nM bt-TG12, TDP-43 1.6 nM): no activity
- IC50 (full length TDP-43 [4]): > 100 nM
- IC50 inhibition of UBQLN2 binding to TDP-43 (full length TDP-43 [4]; 1.4 nM UBQLN2, TDP-43 1.6 nM): no activity

Molecule: UBQLN2: N-terminal 6XHIS tagged full length UBQLN2 protein, custom made by ProteinTech Group
- Kd [5]: 8.7 nM
- Mode of inhibition of bt-TG12 binding to full length TDP-43 (full length TDP-43 [6]): noncompetitive
- IC50 for inhibition of bt-TG12 binding to N-terminal TDP-43 [7]: unable to inhibit
- UBQLN2 binding to N-terminal TDP-43 [8]: unable to detect appreciable UBQLN2 binding

B1: Human N-terminal GST tagged C-terminal TDP-43 (261-414 aa) (domain or fragment, UniProt Q13148 261-414, looked up)
chain: EPKHNSNRQLERSGRFGGNPGGFGNQGGFGNSRGGGAGLGNNQGSNMGGGMNFGAFSINPAMMAAAQAALQSSWGMMGMLASQQNQSGPSGNNQNQGNMQREPNQAFGSGNNSYSGSNSGAAIGWGSASNAGSGSGFNGGFGSSMDSKSSGWGM
- Kd [9]: 8.7 nM
